# In ChEMBL document CHEMBL1145542, “Discovery of a new class of potent, selective, and orally bioavailable CRTH2 (DP2) receptor antagonists for the treatment of allergic inflammatory diseases” (J Med Chem, 2008):
# Assays:
# [1] = target: T1, Prostaglandin D2 receptor 2 (Homo sapiens, UniProt Q9Y5Y4); test: Antagonist activity at human CRTH2 receptor expressed in CHO cell membrane by [35S]GTP-gamma-S binding assay; type: functional, cell membranes
# T1 sequence (Q9Y5Y4 whole entry): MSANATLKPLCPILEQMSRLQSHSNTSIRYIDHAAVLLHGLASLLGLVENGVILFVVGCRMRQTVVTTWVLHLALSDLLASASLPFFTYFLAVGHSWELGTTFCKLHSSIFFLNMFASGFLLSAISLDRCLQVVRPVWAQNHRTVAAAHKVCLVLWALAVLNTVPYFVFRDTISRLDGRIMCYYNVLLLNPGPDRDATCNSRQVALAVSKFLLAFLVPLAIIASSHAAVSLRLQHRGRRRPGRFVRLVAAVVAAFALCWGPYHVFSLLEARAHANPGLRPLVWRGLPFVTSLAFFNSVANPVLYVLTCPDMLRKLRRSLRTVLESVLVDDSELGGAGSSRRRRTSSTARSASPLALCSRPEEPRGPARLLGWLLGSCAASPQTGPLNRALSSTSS
# Method in brief: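 [35S]GTPγS binding at 30 °C on 10 µg human CRTH2 membranes in 20 mM HEPES/KOH pH 7.4, 10 mM MgCl2, 10 µg/mL saponin, 3 µM GDP, 150 mM NaCl, 2% Me2SO. PGD2 preincubation 10 min (antagonist mode: 80 nM PGD2), then 0.15 nM [35S]GTPγS for 30 min. Nonspecific binding with 10 µM GTPγS; stopped by centrifugation, scintillation counting.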
# [2] = target: T1, Prostaglandin D2 receptor 2; test: Displacement of [3H]PGD2 from human CRTH2 receptor expressed in CHO cells; type: cell-based
# Method in brief: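 Scintillation proximity competition assay: 2–5 µg human or mouse CRTH2 membranes (nitrogen-cavitation, differential centrifugation) with WGA-SPA beads and 1.5 nM [3H]PGD2 in 10 mM HEPES/KOH pH 7.4, 10 mM MnCl2, protease inhibitors, 1% Me2SO, 90 min shaking at room temperature. Nonspecific binding with 1 µM PGD2. Ki by Cheng–Prusoff, mean of ≥3 independent experiments.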
# [3] = Lipophilicity, log D of the compound; type: physicochemical; details: octanol/water
# [4] = Intrinsic clearance per mg of protein in human liver microsomes at 3 uM; type: ADME, Microsome
# Method in brief: (§1)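 Rat or human liver microsomes (0.5 mg/mL final) in 0.1 M phosphate pH 7.4 with 3 µM compound (1% DMSO), preincubated at 37 °C, started with 1 mM NADPH. Quenched with cold acetonitrile at 0, 15, 30, 45 min; LC/MS-MS of compound disappearance gives intrinsic clearance.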
# [5] = Intrinsic clearance per mg of protein in rat liver microsomes at 3 uM; type: ADME, Microsome; method in brief: as §1
# [6] = Apparent permeability across human Caco-2 cell membrane at 10 uM; type: ADME, cell-based
# Method in brief: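 Caco-2 monolayers grown 21 days on Transwell filters; TEER above 800 ohm·cm² required. 10 µM test compound in HBSS added apically (A to B) or basolaterally (B to A), 2 h at 37 °C. Both compartments sampled, analysed by LC/MS-MS.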
Ki [2],Compound,further results
68 nM,O=C(O)CN1C(=O)C2(CC(=O)N(Cc3cccc(Cl)c3)C2=O)c2cc(Cl)ccc21 (centres undefined),IC50 [1]: 122 nM
4670 nM,CN(C)C(=O)CN1C(=O)CC2(C1=O)C(=O)N(CC(=O)O)c1ccc(Cl)cc12 (centres undefined),–
> 30000 nM,CCOC(=O)CN1C(=O)C2(CC(=O)N(Cc3ccccc3)C2=O)c2cc(Cl)ccc21 (centres undefined),–
870 nM,O=C(O)CN1C(=O)[C@]2(CC(=O)N(Cc3cccc(Cl)c3)C2=O)c2cc(Cl)ccc21,–
43 nM,O=C(O)CN1C(=O)C2(CC(=O)N(Cc3cc(F)ccc3Cl)C2=O)c2cc(Cl)ccc21 (centres undefined),logD [3]: -0.3; microsomal CLint at 3 µM [4]: 2 µL/min/mg; microsomal CLint at 3 µM [5]: 24 µL/min/mg
8900 nM,CN1C(=O)CC2(C1=O)C(=O)N(CCCC(=O)O)c1ccc(F)cc12 (centres undefined),–
2040 nM,O=C(O)CN1C(=O)[C@]2(CC(=O)N(Cc3ccccc3)C2=O)c2cc(Cl)ccc21,–
747 nM,O=C(O)CN1C(=O)C2(CC(=O)N(C/C=C/c3ccccc3)C2=O)c2cc(Cl)ccc21 (centres undefined),–
20 nM,O=C(O)CN1C(=O)C2(CC(=O)N(Cc3cc(F)cc(Cl)c3)C2=O)c2cc(Cl)ccc21 (centres undefined),logD [3]: -0.2; microsomal CLint at 3 µM [4]: 10 µL/min/mg; microsomal CLint at 3 µM [5]: 8 µL/min/mg
2240 nM,Cc1onc(-c2ccccc2)c1CN1CCC2(C1=O)C(=O)N(CC(=O)O)c1ccc(Cl)cc12 (centres undefined),–
1660 nM,O=C(O)CCCN1C(=O)C2(CC(=O)N(Cc3ccccc3)C2=O)c2cc(Cl)ccc21 (centres undefined),–
72 nM,COc1cccc(CN2C(=O)C[C@]3(C2=O)C(=O)N(CC(=O)O)c2ccc(Cl)cc23)c1,Papp at 10 µM [6]: 0.8 ×10⁻⁶ cm/s; microsomal CLint at 3 µM [4]: 9 µL/min/mg; microsomal CLint at 3 µM [5]: 68 µL/min/mg
356 nM,CC(c1ccccc1)N1C(=O)CC2(C(=O)N(CC(=O)O)c3ccc(Cl)cc32)C1=O (centres undefined),–
769 nM,C=CCN1C(=O)CC2(C1=O)C(=O)N(CCCC(=O)O)c1ccc(Cl)cc12 (centres undefined),–
7.6 nM,Cc1onc(-c2ccccc2)c1CN1C(=O)CC2(C1=O)C(=O)N(CC(=O)O)c1ccc(Cl)cc12 (centres undefined),logD [3]: -0.6; IC50 [1]: 21 nM; microsomal CLint at 3 µM [5]: 26 µL/min/mg
233 nM,COc1ccccc1CN1C(=O)CC2(C1=O)C(=O)N(CC(=O)O)c1ccc(Cl)cc12 (centres undefined),–
926 nM,O=C(O)CN1C(=O)[C@]2(CC(=O)N(Cc3ccccc3F)C2=O)c2cc(Cl)ccc21,–
> 30000 nM,CN(C)C(=O)CN1C(=O)CC2(C1=O)C(=O)N(CC(=O)O)c1ccc(F)cc12 (centres undefined),–
4170 nM,O=C(O)CCCN1C(=O)C2(CC(=O)N(Cc3ccccc3)C2=O)c2cc(F)ccc21 (centres undefined),–
96 nM,O=C(O)CN1C(=O)C2(CC(=O)N(Cc3ccc(F)cc3)C2=O)c2cc(Cl)ccc21 (centres undefined),IC50 [1]: 182 nM
143 nM,O=C(O)CN1C(=O)C2(CC(=O)N(Cc3ccc(Oc4ccccc4)cc3)C2=O)c2cc(Cl)ccc21 (centres undefined),–
4130 nM,C=CCN1C(=O)CC2(C1=O)C(=O)N(CCCC(=O)O)c1ccc(F)cc12 (centres undefined),–
154 nM,COc1ccc(CN2C(=O)CC3(C2=O)C(=O)N(CC(=O)O)c2ccc(Cl)cc23)cc1F (centres undefined),–
10 nM,O=C(O)CN1C(=O)C2(CC(=O)N(Cc3cc(Cl)ccc3F)C2=O)c2cc(Cl)ccc21 (centres undefined),IC50 [1]: 48 nM
36 nM,O=C(O)CN1C(=O)C2(CC(=O)N(Cc3cc(Cl)cc(Cl)c3)C2=O)c2cc(Cl)ccc21 (centres undefined),IC50 [1]: 82 nM
25 nM,O=C(O)CN1C(=O)C2(CC(=O)N(Cc3cccc(F)c3F)C2=O)c2cc(Cl)ccc21 (centres undefined),IC50 [1]: 296 nM
1760 nM,O=C(O)CCCN1C(=O)C2(CC(=O)N(Cc3ccccc3F)C2=O)c2cc(Cl)ccc21 (centres undefined),EC50 [1]: 2200 nM
212 nM,COc1ccc(-c2nc(CN3C(=O)CC4(C3=O)C(=O)N(CC(=O)O)c3ccc(Cl)cc34)no2)cc1 (centres undefined),–
2740 nM,COc1ccc2c(c1)C1(CC(=O)N(Cc3ccccc3)C1=O)C(=O)N2CC(=O)O (centres undefined),–
24 nM,O=C(O)CN1C(=O)C2(CC(=O)N(Cc3csc(-c4cccc(Cl)c4)n3)C2=O)c2cc(Cl)ccc21 (centres undefined),IC50 [1]: 48 nM
